Test results: ChEMBL document CHEMBL2016441, “Discovery and structural development of small molecules that enhance transport activity of bile salt export pump mutant associated with progressive familial intrahepatic cholestasis type 2” (Bioorg Med Chem, 2012); call rule not given here

Key:
Bile salt export pump [1] = molecular target: T1, Bile salt export pump (Homo sapiens, UniProt O95342, E297G); assay: (§1) Restoration of human BSEP E297G mutant trafficking to cell membrane in MDCK2 cells co-expressing NTCP assessed as increase in [3H]taurocholate transport measuring apparent efflux clearance across the apical membrane at 1 mM preincubated for 24 hrs prior incubation with [3H]taurocholate measured after 2 hrs by transcellular transport assay relative to control; assay type: cell-based; conditions: mdck2, 2 h, 1000 µM
T1 sequence (O95342 whole entry E297G): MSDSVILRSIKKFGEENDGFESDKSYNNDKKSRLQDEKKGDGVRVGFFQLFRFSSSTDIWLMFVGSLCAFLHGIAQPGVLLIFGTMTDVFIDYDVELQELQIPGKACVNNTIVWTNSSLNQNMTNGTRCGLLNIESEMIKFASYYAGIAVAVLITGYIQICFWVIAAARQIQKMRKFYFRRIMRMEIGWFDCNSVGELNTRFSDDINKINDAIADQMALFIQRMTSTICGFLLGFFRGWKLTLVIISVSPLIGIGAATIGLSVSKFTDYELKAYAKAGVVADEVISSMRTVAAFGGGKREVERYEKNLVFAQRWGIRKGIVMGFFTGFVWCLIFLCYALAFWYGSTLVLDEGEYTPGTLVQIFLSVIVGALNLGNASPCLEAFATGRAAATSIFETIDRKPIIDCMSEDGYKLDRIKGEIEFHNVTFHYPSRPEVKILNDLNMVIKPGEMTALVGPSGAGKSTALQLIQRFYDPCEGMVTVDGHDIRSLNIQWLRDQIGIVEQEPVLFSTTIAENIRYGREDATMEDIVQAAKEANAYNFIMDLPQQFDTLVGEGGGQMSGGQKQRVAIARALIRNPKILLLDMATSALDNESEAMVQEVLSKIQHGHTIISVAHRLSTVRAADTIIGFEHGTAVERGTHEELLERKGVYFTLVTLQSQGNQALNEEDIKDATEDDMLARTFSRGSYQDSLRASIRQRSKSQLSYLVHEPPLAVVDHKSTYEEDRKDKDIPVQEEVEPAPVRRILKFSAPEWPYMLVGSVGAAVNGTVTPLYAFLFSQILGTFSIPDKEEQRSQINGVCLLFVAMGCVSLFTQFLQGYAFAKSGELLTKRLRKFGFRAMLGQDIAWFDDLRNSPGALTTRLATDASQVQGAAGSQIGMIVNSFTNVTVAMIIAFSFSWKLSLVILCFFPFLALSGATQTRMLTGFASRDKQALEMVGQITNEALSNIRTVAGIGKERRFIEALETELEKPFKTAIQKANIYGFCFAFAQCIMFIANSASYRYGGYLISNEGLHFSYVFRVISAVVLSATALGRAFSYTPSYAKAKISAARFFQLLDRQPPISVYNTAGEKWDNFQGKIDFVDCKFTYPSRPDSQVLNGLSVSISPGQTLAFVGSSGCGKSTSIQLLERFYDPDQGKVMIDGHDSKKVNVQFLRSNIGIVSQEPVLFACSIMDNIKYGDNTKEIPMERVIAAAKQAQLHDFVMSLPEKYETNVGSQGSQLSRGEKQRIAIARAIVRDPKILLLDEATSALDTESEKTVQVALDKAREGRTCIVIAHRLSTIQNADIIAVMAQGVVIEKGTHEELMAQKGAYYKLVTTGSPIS
Outline: (§2)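 MDCK II cells grown 2 days on Transwell inserts, then infected with E297G BSEP or GFP adenovirus (50 MOI). Compounds added 24 h later for 24 h. [3H]TC added basally. PS_apical is the steady-state transcellular rate over 2 h divided by the cellular [3H]TC concentration at 2 h. Mean ± SE of triplicates.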

Bile salt export pump [2] = molecular target: T1, Bile salt export pump; assay: Restoration of human BSEP E297G mutant trafficking to cell membrane in MDCK2 cells co-expressing NTCP assessed as accumulation of [3H]taurocholate at 10 uM preincubated for 24 hrs prior incubation with [3H]taurocholate measured after 2 hrs by liquid scintillation counting; assay type: cell membranes; conditions: mdck2, 2 h
Outline: (§3)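 Human WT or E297G BSEP delivered by recombinant adenovirus (50 MOI) into MDCK II cells on 24-well plates, 1 day after seeding. GFP adenovirus serves as control. Compounds added 24 h post-infection for 24 h. Cells washed with Krebs–Henseleit buffer pH 7.4, then incubated with [3H]TC for 2 h and washed with ice-cold buffer. Lysed in 2 N HCl, neutralized with NaOH, counted by scintillation. Read-out is the BSEP/GFP accumulation ratio.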

Bile salt export pump [3] = molecular target: T1, Bile salt export pump; assay: Restoration of human BSEP E297G mutant trafficking to cell membrane in MDCK2 cells co-expressing NTCP assessed as decrease in [3H]taurocholate accumulation preincubated for 24 hrs prior incubation with [3H]taurocholate measured after 2 hrs by liquid scintillation counting; assay type: cell membranes; conditions: mdck2, 2 h; outline: as §3
Bile salt export pump [4] = molecular target: T1, Bile salt export pump; assay: as §1, with “10 uM” for “1 mM”; assay type: cell-based; conditions: mdck2, 2 h; outline: as §2
Bile salt export pump [5] = molecular target: T1, Bile salt export pump; assay: Restoration of human BSEP E297G mutant trafficking to cell membrane in MDCK2 cells co-expressing NTCP assessed as accumulation of [3H]taurocholate at 100 uM preincubated for 24 hrs prior incubation with [3H]taurocholate measured after 2 hrs by liquid scintillation counting; assay type: cell membranes; conditions: mdck2, 2 h
Bile salt export pump [6] = molecular target: Bile salt export pump (Homo sapiens, UniProt O95342); assay: Restoration of wild type human BSEP trafficking to cell membrane in MDCK2 cells co-expressing NTCP assessed as decrease in [3H]taurocholate accumulation at 10 to 100 uM preincubated for 24 hrs prior incubation with [3H]taurocholate measured after 2 hrs by liquid scintillation counting; assay type: cell membranes; conditions: mdck2, 2 h; outline: as §3
Chain of Bile salt export pump (Homo sapiens, UniProt O95342) (O95342 whole entry): as the sequence (O95342 whole entry E297G) above, with G297E counted along it

SMILES | Activity (Bile salt export pump [2]) | also measured
O=C(O)CCCc1ccccc1 |  | fold change (FC) (Bile salt export pump [1]): 3
CCCCN(C(=O)c1ccc(OCc2c(-c3c(Cl)cccc3Cl)noc2C(C)C)cc1Cl)c1cccc(C(=O)O)c1 | 49% | 
CC(C)c1onc(-c2c(Cl)cccc2Cl)c1COc1ccc(C(=O)N(c2cccc(C(=O)O)c2)c2cccc3ccccc23)c(Cl)c1 | 59% | 
CC(C)c1onc(-c2c(Cl)cccc2Cl)c1COc1ccc(C(=O)N(c2cccc(C(=O)O)c2)c2ccc3ccccc3c2)c(Cl)c1 | 70% | 
CC(C)c1onc(-c2ccccc2)c1COc1ccc(C(=O)N(Cc2ccccc2)c2cccc(C(=O)O)c2)c(Cl)c1 | 64% | 
CC(C)c1onc(-c2c(Cl)cccc2Cl)c1COc1ccc(C(=O)N(Cc2ccccc2)c2cccc(C(=O)O)c2)cc1 | 85% | 
Cc1cccc(C)c1-c1noc(C(C)C)c1COc1ccc(C(=O)N(Cc2ccccc2)c2cccc(C(=O)O)c2)c(Cl)c1 | 93% | 
CC(C)c1onc(-c2c(Cl)cccc2Cl)c1COc1ccc(C(=O)N(Cc2ccccc2)c2ccccc2C(=O)O)c(Cl)c1 | 80% | 
CC(C)c1onc(-c2c(Cl)cccc2Cl)c1COc1ccc(C(=O)N(Cc2ccccc2)c2ccc(C(=O)O)cc2)c(Cl)c1 | 35% | 
COC(=O)c1cccc(N(Cc2ccccc2)C(=O)c2ccc(OCc3c(-c4c(Cl)cccc4Cl)noc3C(C)C)cc2Cl)c1 | 93% | 
CC(C)c1onc(-c2c(Cl)cccc2Cl)c1COc1ccc(/C=C/c2cccc(C(=O)O)c2)c(Cl)c1 | 33% | Activity (Bile salt export pump [3]): Dose-dependent effect
CC(C)c1onc(-c2c(Cl)cccc2Cl)c1COc1ccc(C(=O)Nc2cccc(C(=O)O)c2)c(Cl)c1 | 111% | 
CC(C)c1onc(-c2c(Cl)cccc2Cl)c1COc1ccc(C(=O)N(Cc2ccccc2)c2cccc(C(=O)O)c2)c(Cl)c1 | 31% | Activity (Bile salt export pump [3]): Dose-dependent effect; fold change (FC) (Bile salt export pump [4]): 7
CC(C)c1onc(-c2c(Cl)cccc2Cl)c1COc1ccc(C(=O)N(CCc2ccccc2)c2cccc(C(=O)O)c2)c(Cl)c1 | 53% | 
CC(C)c1onc(-c2c(Cl)cccc2Cl)c1COc1ccc(C(=O)N(C)c2cccc(C(=O)O)c2)c(Cl)c1 | 66% | 
C[C@H](CCC(=O)O)[C@H]1CC[C@H]2[C@@H]3[C@H](O)C[C@@H]4C[C@H](O)CC[C@]4(C)[C@H]3CC[C@]12C [CHENODIOL] | 50% | Activity (Bile salt export pump [5]): 46%
C[C@H](CCC(=O)O)[C@H]1CC[C@H]2[C@@H]3[C@H](O)C[C@@H]4C[C@H](O)CC[C@]4(C)[C@H]3C[C@H](O)[C@]12C [CHOLIC ACID] | 73% | Activity (Bile salt export pump [6]): Active; Activity (Bile salt export pump [5]): 40%
C[C@H](CCC(=O)O)[C@H]1CC[C@H]2[C@@H]3CC[C@@H]4C[C@H](O)CC[C@]4(C)[C@H]3C[C@H](O)[C@]12C [DEOXYCHOLIC ACID] |  | Activity (Bile salt export pump [5]): 65%
C[C@H](CCC(=O)NCC(=O)O)[C@H]1CC[C@H]2[C@@H]3[C@H](O)C[C@@H]4C[C@H](O)CC[C@]4(C)[C@H]3C[C@H](O)[C@]12C [GLYCOCHOLIC ACID] |  | Activity (Bile salt export pump [5]): 108%
C[C@H](CCC(=O)O)[C@H]1CC[C@H]2[C@@H]3[C@@H](O)C[C@@H]4C[C@H](O)CC[C@]4(C)[C@H]3CC[C@]12C [URSODIOL] | 76% | Activity (Bile salt export pump [5]): 43%
